Measured values published in ChEMBL document CHEMBL2380260, “Structure-activity relationship of N,N'-disubstituted pyrimidinetriones as Ca(V)1.3 calcium channel-selective antagonists for Parkinson's disease” (J Med Chem, 2013).

Assays:
[1] = Selectivity ratio of IC50 for rabbit CaV1.2alpha1C to IC50 for rat CaV1.3alpha1D
Summary of the method: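 Selectivity is defined as […] the ratio of the CaV1.2 IC50 to the CaV1.3 IC50. Both IC50s come from the Fluo-8 FLIPR calcium influx assay in stably transfected HEK293 cells, each run in triplicate and fitted to a one-site sigmoidal model.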

[2] = molecular target: Voltage-dependent L-type calcium channel subunit alpha-1C (Oryctolagus cuniculus, UniProt P15381); test: Antagonist activity at rabbit CaV1.2alpha1C transfected in HEK293 cells by FLIPR assay; type: cell-based
Summary of the method: (§1)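 HEK293 cells stably expressing the L-type channel (rat CaV1.3 α1D with all alternative splice sites, or rabbit CaV1.2 α1C), each co-expressed with rat β3 and α2δ-1 subunits. Cells plated at 4 × 10⁴ cells/well and cultured in DMEM with 10% FBS for 4 days. Calcium influx read by Fluo-8 no-wash dye fluorescence on FLIPR Tetra. IC50 from triplicate percent-inhibition data fitted to a one-site sigmoidal model.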

[3] = molecular target: Voltage-dependent L-type calcium channel subunit alpha-1D (Rattus norvegicus, UniProt P27732); test: Antagonist activity at rat CaV1.3alpha1D transfected in HEK293 cells by FLIPR assay; type: cell-based; summary of the method: as §1
Sequence of Voltage-dependent L-type calcium channel subunit alpha-1D (P27732 whole entry): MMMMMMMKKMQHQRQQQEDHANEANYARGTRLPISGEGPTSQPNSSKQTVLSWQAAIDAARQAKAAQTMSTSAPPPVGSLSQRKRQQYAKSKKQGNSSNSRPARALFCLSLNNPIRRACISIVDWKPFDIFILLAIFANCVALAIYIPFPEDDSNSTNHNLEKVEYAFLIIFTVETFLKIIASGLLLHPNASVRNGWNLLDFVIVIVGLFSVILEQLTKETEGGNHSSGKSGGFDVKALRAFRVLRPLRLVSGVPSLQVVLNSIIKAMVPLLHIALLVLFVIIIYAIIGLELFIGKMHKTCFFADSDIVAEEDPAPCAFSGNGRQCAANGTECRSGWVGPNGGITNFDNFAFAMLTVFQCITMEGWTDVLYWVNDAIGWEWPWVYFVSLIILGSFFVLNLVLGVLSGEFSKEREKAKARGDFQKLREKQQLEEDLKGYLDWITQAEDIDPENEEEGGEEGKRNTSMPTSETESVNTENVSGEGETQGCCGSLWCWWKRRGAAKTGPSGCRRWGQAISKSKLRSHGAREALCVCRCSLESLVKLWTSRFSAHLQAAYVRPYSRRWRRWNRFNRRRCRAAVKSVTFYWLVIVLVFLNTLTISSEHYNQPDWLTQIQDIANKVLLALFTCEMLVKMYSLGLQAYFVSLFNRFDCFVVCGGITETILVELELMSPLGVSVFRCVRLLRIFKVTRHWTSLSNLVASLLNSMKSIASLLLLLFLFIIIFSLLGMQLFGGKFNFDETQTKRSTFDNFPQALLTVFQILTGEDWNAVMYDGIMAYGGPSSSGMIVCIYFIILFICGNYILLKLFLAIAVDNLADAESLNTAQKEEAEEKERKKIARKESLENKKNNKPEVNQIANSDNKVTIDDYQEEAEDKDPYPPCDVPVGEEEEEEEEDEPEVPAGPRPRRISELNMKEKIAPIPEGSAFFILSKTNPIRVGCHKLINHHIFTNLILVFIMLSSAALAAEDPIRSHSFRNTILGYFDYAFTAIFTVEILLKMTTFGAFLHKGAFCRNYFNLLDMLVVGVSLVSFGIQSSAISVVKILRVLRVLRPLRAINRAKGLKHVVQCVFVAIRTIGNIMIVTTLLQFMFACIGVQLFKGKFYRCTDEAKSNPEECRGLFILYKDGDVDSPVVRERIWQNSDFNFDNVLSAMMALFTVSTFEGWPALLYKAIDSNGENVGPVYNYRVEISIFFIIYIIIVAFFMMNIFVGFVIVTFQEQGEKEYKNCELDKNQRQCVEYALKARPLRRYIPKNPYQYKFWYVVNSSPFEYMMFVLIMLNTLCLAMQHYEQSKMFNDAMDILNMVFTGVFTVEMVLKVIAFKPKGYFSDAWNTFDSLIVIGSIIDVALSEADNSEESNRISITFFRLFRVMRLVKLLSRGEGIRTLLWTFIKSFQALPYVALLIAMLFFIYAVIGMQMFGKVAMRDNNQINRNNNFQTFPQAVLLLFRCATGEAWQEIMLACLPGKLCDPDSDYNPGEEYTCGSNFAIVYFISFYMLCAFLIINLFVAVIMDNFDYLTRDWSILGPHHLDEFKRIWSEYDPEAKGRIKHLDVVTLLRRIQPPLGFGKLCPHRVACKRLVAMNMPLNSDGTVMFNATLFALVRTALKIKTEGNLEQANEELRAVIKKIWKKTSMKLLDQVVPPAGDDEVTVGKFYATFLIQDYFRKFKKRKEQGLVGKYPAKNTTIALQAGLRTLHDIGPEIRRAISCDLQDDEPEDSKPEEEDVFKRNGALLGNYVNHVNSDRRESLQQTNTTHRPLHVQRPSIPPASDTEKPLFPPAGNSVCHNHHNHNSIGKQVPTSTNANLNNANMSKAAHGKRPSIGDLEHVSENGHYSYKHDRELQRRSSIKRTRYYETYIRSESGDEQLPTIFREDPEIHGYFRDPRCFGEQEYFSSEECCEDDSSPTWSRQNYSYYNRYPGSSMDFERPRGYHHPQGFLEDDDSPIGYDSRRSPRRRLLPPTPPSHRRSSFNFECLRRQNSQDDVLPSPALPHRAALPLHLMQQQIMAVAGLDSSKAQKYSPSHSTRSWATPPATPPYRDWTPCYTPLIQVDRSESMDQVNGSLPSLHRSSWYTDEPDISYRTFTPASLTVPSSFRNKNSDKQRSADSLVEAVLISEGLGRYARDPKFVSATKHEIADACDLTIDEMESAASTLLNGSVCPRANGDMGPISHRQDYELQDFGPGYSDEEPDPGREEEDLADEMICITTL

Sequence of Voltage-dependent L-type calcium channel subunit alpha-1C (P15381 whole entry, canonical isoform): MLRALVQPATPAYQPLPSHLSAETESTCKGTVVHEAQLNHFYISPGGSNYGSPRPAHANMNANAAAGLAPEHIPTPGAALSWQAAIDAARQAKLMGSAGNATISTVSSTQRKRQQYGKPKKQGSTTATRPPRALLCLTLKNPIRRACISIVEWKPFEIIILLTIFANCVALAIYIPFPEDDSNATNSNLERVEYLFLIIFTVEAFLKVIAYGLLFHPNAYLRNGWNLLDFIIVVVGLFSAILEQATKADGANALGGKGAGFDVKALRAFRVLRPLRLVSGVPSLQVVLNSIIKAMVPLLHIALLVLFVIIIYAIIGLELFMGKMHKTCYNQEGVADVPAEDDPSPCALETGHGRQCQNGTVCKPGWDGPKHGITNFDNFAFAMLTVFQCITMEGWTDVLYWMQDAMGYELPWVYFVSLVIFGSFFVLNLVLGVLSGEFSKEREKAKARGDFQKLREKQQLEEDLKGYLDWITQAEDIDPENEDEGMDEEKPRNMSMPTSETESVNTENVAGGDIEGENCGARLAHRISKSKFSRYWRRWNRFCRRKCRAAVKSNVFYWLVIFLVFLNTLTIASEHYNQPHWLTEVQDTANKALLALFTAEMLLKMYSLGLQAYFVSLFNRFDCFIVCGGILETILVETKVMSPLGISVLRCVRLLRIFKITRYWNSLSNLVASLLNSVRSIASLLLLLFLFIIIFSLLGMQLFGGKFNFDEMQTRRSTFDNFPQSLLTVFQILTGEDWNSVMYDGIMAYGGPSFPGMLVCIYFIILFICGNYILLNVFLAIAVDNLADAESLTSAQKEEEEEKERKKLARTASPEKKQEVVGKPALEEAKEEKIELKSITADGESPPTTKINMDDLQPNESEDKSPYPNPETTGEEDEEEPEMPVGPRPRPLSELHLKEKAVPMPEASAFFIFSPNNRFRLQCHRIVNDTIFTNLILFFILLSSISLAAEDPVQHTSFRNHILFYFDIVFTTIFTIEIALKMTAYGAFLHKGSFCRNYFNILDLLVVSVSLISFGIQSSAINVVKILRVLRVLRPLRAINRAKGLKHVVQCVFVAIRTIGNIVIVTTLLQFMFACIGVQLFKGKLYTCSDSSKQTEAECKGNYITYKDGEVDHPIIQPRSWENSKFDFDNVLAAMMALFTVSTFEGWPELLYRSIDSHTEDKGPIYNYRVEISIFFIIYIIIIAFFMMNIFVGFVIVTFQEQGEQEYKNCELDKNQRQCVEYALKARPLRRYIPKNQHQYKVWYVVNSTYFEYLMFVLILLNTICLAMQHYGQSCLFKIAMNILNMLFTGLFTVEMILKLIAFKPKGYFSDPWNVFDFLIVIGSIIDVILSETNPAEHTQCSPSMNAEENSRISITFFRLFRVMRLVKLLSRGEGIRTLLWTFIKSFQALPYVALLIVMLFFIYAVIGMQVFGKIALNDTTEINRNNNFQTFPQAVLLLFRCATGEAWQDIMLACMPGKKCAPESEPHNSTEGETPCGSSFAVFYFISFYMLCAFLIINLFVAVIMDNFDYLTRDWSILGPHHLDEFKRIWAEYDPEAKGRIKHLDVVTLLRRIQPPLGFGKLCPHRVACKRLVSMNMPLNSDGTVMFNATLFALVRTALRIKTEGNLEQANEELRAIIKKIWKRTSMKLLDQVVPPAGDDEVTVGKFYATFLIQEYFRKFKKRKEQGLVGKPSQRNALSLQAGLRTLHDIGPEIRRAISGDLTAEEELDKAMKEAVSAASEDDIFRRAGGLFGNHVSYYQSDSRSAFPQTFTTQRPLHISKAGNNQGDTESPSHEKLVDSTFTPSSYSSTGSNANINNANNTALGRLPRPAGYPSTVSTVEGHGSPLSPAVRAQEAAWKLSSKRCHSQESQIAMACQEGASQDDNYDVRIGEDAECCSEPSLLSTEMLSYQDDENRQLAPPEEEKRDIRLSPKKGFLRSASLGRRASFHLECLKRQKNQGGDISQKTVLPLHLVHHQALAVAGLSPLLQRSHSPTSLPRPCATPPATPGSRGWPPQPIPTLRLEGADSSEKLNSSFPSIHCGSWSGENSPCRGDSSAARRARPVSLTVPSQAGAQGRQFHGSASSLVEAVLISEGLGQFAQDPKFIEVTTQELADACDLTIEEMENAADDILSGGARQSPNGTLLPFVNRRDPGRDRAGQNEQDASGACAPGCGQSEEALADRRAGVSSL

Structure (SMILES)	Ratio IC50 [1]	IC50 [2] [µM]	IC50 [3] [µM]
O=C1CC(=O)N(C2CCCC2)C(=O)N1CCCc1ccccc1	2.9	21.9	7.6
O=C1CC(=O)N(C2CC3CCC2C3)C(=O)N1CCc1ccc(Cl)cc1 (mixture of isomers)	8.9	50	5.6
CC(C)(CN1C(=O)CC(=O)N(C2CCCC2)C1=O)c1cccc(Cl)c1	4.9	12.6	2.4
O=C1CC(=O)N(C2CCCC2)C(=O)N1CCc1cc(C(F)(F)F)cc(C(F)(F)F)c1	1.8	2.6	1.4
CC1(C)CCC[C@H]1N1C(=O)CC(=O)N(CCc2cccc(Cl)c2)C1=O	1.9	4.7	2.5
O=C1CC(=O)N([C@H]2C[C@H]3CC[C@@H]2C3)C(=O)N1CCc1cccc(Cl)c1	> 29	> 100	3.5
CC1(C)CCC[C@@H]1N1C(=O)CC(=O)N(CCc2cccc(Cl)c2)C1=O	1.6	3.5	2.1
O=C1CC(=O)N([C@@H]2C[C@@H]3CC[C@H]2C3)C(=O)N1CCc1cccc(Cl)c1	> 50	> 100	2
C[C@H]1CCC[C@@H]1N1C(=O)CC(=O)N(CCc2cccc(Cl)c2)C1=O (racemic)	1.8	21	11
O=C1CC(=O)N(C2CCCC2)C(=O)N1CC(c1ccccc1)c1ccccc1	1.6	8.1	5.2
O=C(OCCc1cccc(F)c1)[C@H]1CC[C@@H](N2C(=O)CC(=O)N(CCc3cccc(Cl)c3)C2=O)C1	0.7	6.7	9.7
CC(CN1C(=O)CC(=O)N(C2CC3CCC2C3)C1=O)c1cccc(Cl)c1 (mixture of isomers)	2.1	5.1	2.4
C[C@@H]1CCC[C@@H]1N1C(=O)CC(=O)N(CCc2cccc(Cl)c2)C1=O	2.3	13	5.5
C[C@H]1CCC[C@H]1N1C(=O)CC(=O)N(CCc2cccc(Cl)c2)C1=O	1.3	9.3	7.3
COc1ccc(CCN(C)CCCC(C#N)(c2ccc(OC)c(OC)c2)C(C)C)cc1OC (stereo unspecified)	< 2		
CC(=O)O[C@@H]1CCC[C@@H]1N1C(=O)CC(=O)N(CCc2cccc(Cl)c2)C1=O	0.6	23.4	38.6
C[C@H](C1CCCCC1)N1C(=O)CC(=O)N(CCc2ccc(Cl)cc2)C1=O	> 12	> 100	8.1
O=C1CC(=O)N(C2CCCC2)C(=O)N1CCc1ccc(Cl)c(Cl)c1	2.7	3.4	1.2
C[C@@H](C1CCCCC1)N1C(=O)CC(=O)N(CCc2ccc(Cl)cc2)C1=O	> 12	> 100	8.3
O=C1CC(=O)N([C@@H]2C[C@@H]3CC[C@H]2C3)C(=O)N1CCc1ccc(Cl)cc1	11	54	1.9
O=C1CC(=O)N(C2CCCC2)C(=O)N1CCc1ccc(OCc2ccccc2)cc1	0.5	18.7	34.1
